Published values gathered from unrelated publications.
Lines come from different studies, so protocols differ.
Target: Beta-adrenergic receptor kinase 1 (GRK2, Homo sapiens, UniProt P25098)
Sequence (P25098 1-689, as in one of the studies): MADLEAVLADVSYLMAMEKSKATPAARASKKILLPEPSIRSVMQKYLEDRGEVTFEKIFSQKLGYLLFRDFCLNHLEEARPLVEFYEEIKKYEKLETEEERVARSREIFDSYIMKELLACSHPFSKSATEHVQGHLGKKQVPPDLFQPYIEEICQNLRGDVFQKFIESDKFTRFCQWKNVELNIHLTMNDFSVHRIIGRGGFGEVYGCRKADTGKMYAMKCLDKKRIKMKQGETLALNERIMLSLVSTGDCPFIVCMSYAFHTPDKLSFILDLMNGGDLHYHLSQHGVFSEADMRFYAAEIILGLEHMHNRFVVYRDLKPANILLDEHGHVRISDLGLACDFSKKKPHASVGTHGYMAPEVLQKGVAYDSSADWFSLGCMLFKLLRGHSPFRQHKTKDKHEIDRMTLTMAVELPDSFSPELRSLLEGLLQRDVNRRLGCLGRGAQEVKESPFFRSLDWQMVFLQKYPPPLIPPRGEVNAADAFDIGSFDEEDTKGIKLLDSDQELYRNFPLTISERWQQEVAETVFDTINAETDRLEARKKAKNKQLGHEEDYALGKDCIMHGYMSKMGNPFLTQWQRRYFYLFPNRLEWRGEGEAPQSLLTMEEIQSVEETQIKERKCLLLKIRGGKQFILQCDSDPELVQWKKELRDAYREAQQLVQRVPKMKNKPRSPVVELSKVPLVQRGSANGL

`c1cncc(-c2cccc(Nc3nccc(NC4CCCCC4)n3)c2)c1` has a remaining binding of 100% (binding, competition with immobilised ligand; 10 µM).
For `COc1ccnn2ncc(-c3ccnc(N(C)C)n3)c12`, the remaining binding was 100% (binding; 1 µM).
The remaining binding of `O=C(c1ccc(Nc2ncc(Cl)c(-c3cc4ccccc4s3)n2)cc1)N1CCC(N2CCCC2)CC1` is reported as 71% (binding, competition with immobilised ligand; 1 µM).
`CN(CCCC(F)(F)F)c1nccc(-c2cnn3ncccc23)n1` has a remaining binding of 61% (binding, competition with immobilised ligand; 1 µM).
`COc1cnc(Nc2cccc(S(N)(=O)=O)c2)nc1N1CCN(c2ccccc2)C(=O)C1` has a remaining binding of 68% (binding, competition with immobilised ligand; 1 µM).
`C[C@@H](c1ccc(-n2cnc3c(N)ncnc32)cc1)N1CCc2nn(C)c(Cc3ccccc3)c2C1=O` gave a remaining binding of 67% (binding, competition with immobilised ligand; 0.1 µM).
`N[C@@H]1CCN(c2nccc(-c3cnn4ncccc34)n2)C1` gave a remaining binding of 82% (binding; 1 µM).
For `O=C(Nc1c[nH]nc1C(=O)NC1CCNCC1)c1cc(F)cc(F)c1`, the remaining binding was 100% (binding, competition with immobilised ligand; 1 µM).
The remaining binding of `c1ccc(N2CCN(Cc3nc4ccccc4[nH]3)CC2)nc1` is reported as 90% (binding, competition with immobilised ligand; 1 µM).
`C[C@@H]1CCN(c2nccc(-c3cnn4ncccc34)n2)C1` gave a remaining binding of 57% (binding, competition with immobilised ligand; 1 µM).
`CCCCN(CCCC)C(=O)CN1C[C@H](c2cc(OC)c3c(c2)OCO3)[C@@H](C(=O)O)[C@@H]1CC(C)(C)CCC` has a remaining binding of 71.8% (cell-free assay, competition with immobilised ligand; 1 µM).
`COc1cnc(Nc2cccc(S(N)(=O)=O)c2)nc1N1CCN(c2ccccc2)CC1` has a remaining binding of 88% (binding, competition with immobilised ligand; 1 µM).
With `Nc1cnc(N2CCc3cc(S(=O)(=O)Nc4c(F)cc(Cl)cc4F)cc(N4CCCC4=O)c32)nc1` the remaining binding was 100% (cell-free assay, competition with immobilised ligand; 1 µM).
The remaining binding of `O=C(NCCCN1CCOCC1)c1ccc(Nc2ncc(Cl)c(-c3ccc(Cl)s3)n2)cc1` is reported as 91% (binding, competition with immobilised ligand; 1 µM).
`COc1ccc2c(c1)O[C@H](c1ccc(OC)c(OC)c1)C[C@@H]2NC(=O)C1(c2ccc3c(c2)OC(F)(F)O3)CC1` gave a remaining binding of 84% (cell-free assay, competition with immobilised ligand; 1 µM).
With `CN(c1nccc(-c2cnn3ncccc23)n1)C1CC1` the remaining binding was 64% (binding; 1 µM).
`CNC(=O)Nc1ccc2c(c1)CC[C@@]21OC(=O)N(CC(=O)N(Cc2ccc(F)cc2)[C@@H](C)C(F)(F)F)C1=O` gave a remaining binding of 74% (cell-free assay, competition with immobilised ligand; 1 µM).
The remaining binding of `Cc1cnn2ncc(-c3ccnc(N(C)C)n3)c2c1` is reported as 50% (binding; 1 µM).
`O=C(c1ccc(Nc2nccc(-c3cc4ccccc4s3)n2)cc1)N1CCC(N2CCCC2)CC1` gave a remaining binding of 100% (binding, competition with immobilised ligand; 1 µM).
`CO[C@@H](C)c1c(Nc2ccc([C@@H](N(C)C(=O)C3CCS(=O)(=O)CC3)C(F)(F)F)cc2)cnc2cc(Cl)nn12` has a remaining binding of 92% (cell-free assay, competition with immobilised ligand; 1 µM).
